This is a sample that favours compounds with a hit; in the whole collection about 2% have one here.
GRK2 inh: inhibitors of human GRK2 displacing RNA aptamer; P25098; inhibition of aptamer binding, % at 10 µM; bead flow cytometry, FAM-aptamer displacement from GRK2; 330,000 compounds, 0.59% hits; AID 488847;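 active = inhibition of aptamer binding above 40%, roughly 3 SD of noise, on plates passing a quality check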;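 also: median bead fluorescence of bound FAM aptamer so fluorescent compounds give negative values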
Hep lipid drop: hepatic lipid droplet formation modulation | AID 1656 | AML12 mouse hepatocytes, oleate lipid droplets, BODIPY imaging | inhibition, % at 6.5 µM | 240,000 compounds, 0.4% hits;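 active = lipid droplet intensity inhibited by at least 50%, with more than 500 cells counted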
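Technique: fluorescence imaging, 20x objective, two fields per well / Assay system: AML12 hepatocytes (mouse) / Measure: % inhibition of lipid droplet signal / Doses: 6.5 µM single-point dosing / Incubation: overnight exposure / Reagent: 100 µM oleic acid challenge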
B2AR ag: agonists of human beta-2 adrenergic receptor inducing internalization; P07550; Am2.2-beta2AR cells, FAP receptor internalization, flow cytometry; response, % (test concentration not listed); 340,000 compounds, 0.43% hits; AID 504454;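 active = response above a set limit, near 3 SD of response in nonfluorescent compounds, cut at about 42% in these data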
Target sequence (P07550 whole entry, looked up): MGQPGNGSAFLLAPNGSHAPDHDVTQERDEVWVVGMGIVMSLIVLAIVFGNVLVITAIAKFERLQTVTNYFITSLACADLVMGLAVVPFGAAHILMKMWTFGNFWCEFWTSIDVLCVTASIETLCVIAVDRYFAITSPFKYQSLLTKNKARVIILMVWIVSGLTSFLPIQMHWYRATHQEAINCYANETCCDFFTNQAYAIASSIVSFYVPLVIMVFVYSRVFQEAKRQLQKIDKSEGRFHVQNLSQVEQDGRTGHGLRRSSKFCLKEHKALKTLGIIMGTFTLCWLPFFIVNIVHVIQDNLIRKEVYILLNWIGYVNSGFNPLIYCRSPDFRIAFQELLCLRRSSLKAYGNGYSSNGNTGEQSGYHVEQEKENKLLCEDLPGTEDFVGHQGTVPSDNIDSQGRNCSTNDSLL
NTR1 ag: agonists of human neurotensin receptor NTR1. P30989. activation, % at 20 µM. NTR1-U2OS beta-arrestin-GFP spot imaging, agonist mode. AID 493036. 330,000 compounds, 0.17% hits;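 active = activation at or above 40% of the spot to cytoplasm intensity ratio, with at least 20 cells analyzed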;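 also: 0% = DMSO without peptide and 100% = 100 nM NTR1 peptide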
Arr AP2 block: human beta-arrestin and AP2 interaction inhibition. FITC-arrestin peptide / GST-AP2 beads, flow cytometry; AP2 beta2 appendage carries R879A mutation. inhibition, % at 10 µM. 340,000 compounds, 0.31% hits. AID 504490;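 active = inhibition above a set limit, near 3 SD of compounds lacking own fluorescence, cut at about 54% in these data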;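 also: plate controls were DMSO wells for no effect and 5 µM unlabelled arrestin peptide for full effect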
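System: GST-AP2 R879A glutathione beads | Also added: FITC-arrestin peptide, 50 nM | Times: 12 min plus 1 h, RT | Signal: Bead flow cytometry, FITC channel | Buffer or medium: PBS with 0.05% Tween 20 and 0.1% BSA | Read-out basis: Percent drop in bead-associated FITC signal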
H9c2 TAG inh: reduces triacylglycerol accumulation in H9c2 cells; Nile Red lipid (TAG) fluorescence; cells loaded with 200 µM oleic acid; inhibition, % at 12.5 µM; 230,000 compounds, 0.66% hits;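 active = pattern-corrected inhibition of lipid staining of at least 50% with the nuclear-stain viability signal not falling by more than 50%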;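 also: 0% = DMSO wells and 100% = triacsin C control wells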
Arr AP2 CP1: inhibitors of human beta-arrestin and AP2 interaction | 1,300 compounds, 2% hits | shares compounds with Arr AP2 block | GST-AP2 beads, FITC arrestin peptide binding, flow cytometry; GST-fused beta2-adaptin appendage, R879A mutant | inhibition, % at 10 µM;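 active = inhibition above a set limit, roughly 3 SD of non-fluorescent compound noise, cut at about 38% in these data; inactive = inhibition at or below that limit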;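 also: loss of bead fluorescence from 50 nM FITC arrestin peptide bound to appendage; 0% = negative control wells and 100% = excess unlabelled arrestin peptide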
GST GSH counter: counter-screen for beta-arrestin AP2 inhibitors: GST-GSH bead binding; AID 588338; 1,300 compounds, 2% hits; inhibition, % at 10 µM; shares compounds with Arr AP2 block; GST-fluorescein binding to GSH beads, fluorescence;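 active = inhibition above 50%, about 3 SD of the inhibition seen with non-fluorescent compounds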;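 also: fluorescein maleimide labelled GST captured on 4 micron glutathione beads; higher means more loss of bead fluorescence from quenching or blocked binding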
An asterisk follows results filed as active.

O=C(CN1C(=O)NC2(CCCC2)C1=O)Nc1cc(S(=O)(=O)N2CCCCC2)ccc1Cl was read as GRK2 inh 0, B2AR ag 5, NTR1 ag 2, Arr AP2 block 23 and H9c2 TAG inh -13.
Screening N[C@@H]1CONC1=O returned GRK2 inh 2, Hep lipid drop 6 and NTR1 ag 3.
For CCCn1c(NC(=S)Nc2ccccc2)nc2ccccc21 the results were GRK2 inh 0, Hep lipid drop -15, B2AR ag 3, NTR1 ag 4, Arr AP2 block 63*, H9c2 TAG inh 14, Arr AP2 CP1 -14 and GST GSH counter 4.
`COc1ccccc1NS(=O)(=O)c1cccc(C(=O)N2CCCCCC2)c1` gave B2AR ag -6, NTR1 ag 2, Arr AP2 block 55*, H9c2 TAG inh -15, Arr AP2 CP1 -4 and GST GSH counter -7.
`CCOC(=O)N1CCN(C(=O)/C(=C/c2cccs2)NC(=O)c2ccc(OC)c(OC)c2)CC1` gave GRK2 inh 1, Hep lipid drop 2, B2AR ag 41, NTR1 ag 1, Arr AP2 block 60*, Arr AP2 CP1 -2 and GST GSH counter -14.
Screening COc1ccc(CCN(C)C(=O)COc2cccc(-n3cnnn3)c2)cc1OC returned GRK2 inh 0, B2AR ag -3, NTR1 ag 0, Arr AP2 block 4 and H9c2 TAG inh -8.
For Cc1cccc2nc(CSc3ccccc3N)cn12 the results were GRK2 inh 0, B2AR ag 8, NTR1 ag 2, Arr AP2 block -79 and H9c2 TAG inh -15.
For Cc1c(C)c2ccc(O)c(CN3CCN(C)CC3)c2oc1=O the results were GRK2 inh 2, Hep lipid drop 12, B2AR ag -10, NTR1 ag 1 and Arr AP2 block 3.
Screening N=c1c(C(=O)NCCN2CCOCC2)cc2c(=O)n3ccccc3nc2n1Cc1ccc(F)cc1 returned GRK2 inh 1, Hep lipid drop -23, B2AR ag -7, NTR1 ag 2 and Arr AP2 block 16.
For CC(C)C(NS(=O)(=O)c1cccc(C(F)(F)F)c1)C(=O)NCc1cccs1 (configuration not stated) the results were GRK2 inh 0, B2AR ag 8, NTR1 ag -1, Arr AP2 block 23 and H9c2 TAG inh 7.
N#Cc1ccc(CN2CCN(C(=O)c3cc(C4CC4)nn3-c3ccccc3)CC2)cc1 was read as GRK2 inh 0, B2AR ag 2, NTR1 ag 2, Arr AP2 block -8 and H9c2 TAG inh -11.
For O=[N+]([O-])c1ccc(NS(=O)(=O)c2cccc3cccnc23)cc1 the results were GRK2 inh 4, Hep lipid drop 1, B2AR ag 6, NTR1 ag 1, Arr AP2 block 55*, Arr AP2 CP1 -2 and GST GSH counter -2.
For Cc1ccnn1CCC(=O)N1CCCC(Nc2ccc(F)c(F)c2)C1 (configuration not stated) the results were GRK2 inh 0, Hep lipid drop 17, B2AR ag 9, NTR1 ag 0, Arr AP2 block 67*, Arr AP2 CP1 6 and GST GSH counter -2.
Screening CN1CCN(S(=O)(=O)c2cccc(C(=O)NC3CCCC3)c2)CC1 returned GRK2 inh 3, B2AR ag 0, NTR1 ag -1, Arr AP2 block 60*, H9c2 TAG inh 7, Arr AP2 CP1 3 and GST GSH counter 3.
`Cc1cccc(-c2nc(NCCN(C)C)c3ccccc3n2)c1` gave H9c2 TAG inh 12.
For Cn1c(N)c(C(=O)COC(=O)c2cc(S(=O)(=O)N3CCCCC3)ccc2Cl)c(=O)n(C)c1=O the results were GRK2 inh 0, Hep lipid drop 24, B2AR ag 3, NTR1 ag 3 and Arr AP2 block 3.
O=C(CN1C(=O)NC2(CCCC2)C1=O)N1CCN(S(=O)(=O)c2ccc(Cl)c(C(F)(F)F)c2)CC1 was read as GRK2 inh 2, B2AR ag -12, NTR1 ag 0, Arr AP2 block -12 and H9c2 TAG inh 3.
`Cc1ccc(NC(=O)c2ccc(=O)[nH]c2)cc1S(=O)(=O)N1CCCCC1` gave GRK2 inh 3, Hep lipid drop 1, B2AR ag 4, NTR1 ag 1, Arr AP2 block 12, H9c2 TAG inh -5, Arr AP2 CP1 -7 and GST GSH counter -5.
`C#CCN(C[C@H]1[C@H](OC(=O)NC2CCCC2)[C@H](OC(=O)NC2CCCC2)C[C@@H](C(=O)OC)[C@H]1C(=O)OC)S(=O)(=O)c1ccc(C)cc1` gave H9c2 TAG inh 36.
O=C(c1ccc(S(=O)(=O)NCc2ccco2)cc1)N1CCN(c2ccc(F)cc2)CC1 was read as GRK2 inh 0, B2AR ag 3, NTR1 ag 1, Arr AP2 block 59*, H9c2 TAG inh -4, Arr AP2 CP1 5 and GST GSH counter -10.
O=C(CN1CCOCC1)Nc1ccc(Cl)cn1 was read as GRK2 inh 1, Hep lipid drop -8, B2AR ag 1, NTR1 ag 1, Arr AP2 block 54*, H9c2 TAG inh 8, Arr AP2 CP1 10 and GST GSH counter 8.
For Cc1ccc(NC(=O)/C(C#N)=N/Nc2ccc(C(=O)O)cc2)c(C)c1 the results were GRK2 inh 8, Hep lipid drop 3, B2AR ag 1, NTR1 ag 2, Arr AP2 block 8 and H9c2 TAG inh 2.
For CCOc1ccccc1CN1CCN(Cc2cn(C)nc2-c2ccccc2)CC1CCO (configuration not stated) the results were GRK2 inh 0, Hep lipid drop 4, B2AR ag -2, NTR1 ag -1, Arr AP2 block 54*, H9c2 TAG inh -1, Arr AP2 CP1 7 and GST GSH counter 5.
CCOc1ccc(C(C)=O)cc1N1C(=O)C2C3C=CC(O3)C2C1=O (configuration not stated) was read as GRK2 inh 0, B2AR ag 8, NTR1 ag 0, Arr AP2 block 78*, Arr AP2 CP1 -2 and GST GSH counter -6.

Screening data from PubChem BioAssay.
